Source: ChEMBL document CHEMBL5335771, “Thioxanthenone-based derivatives as multitarget therapeutic leads for Alzheimer's disease” (Eur J Med Chem, 2023)

Assays:
[1] = biological target: T1, Microtubule-associated protein tau (Homo sapiens, UniProt P10636); test: Inhibition of tau (unknown origin) aggregation expressed in Escherichia coli BL21 (DE3)
Summary of the method: (§1)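 E. coli BL21(DE3) carrying pTARA (T7 RNA polymerase under PBAD) and pRKT42 (four-repeat tau) grown at 37 °C in M9 with 0.5% glucose, antibiotics and 250 μM ThS to OD600 0.6. […] ThS fluorescence ex 430/em 485 nm, normalized to tau-expressing cells (100%) and non-expressing cells (0%); OD600 checked for growth.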
Target sequence in this assay (P10636 whole entry): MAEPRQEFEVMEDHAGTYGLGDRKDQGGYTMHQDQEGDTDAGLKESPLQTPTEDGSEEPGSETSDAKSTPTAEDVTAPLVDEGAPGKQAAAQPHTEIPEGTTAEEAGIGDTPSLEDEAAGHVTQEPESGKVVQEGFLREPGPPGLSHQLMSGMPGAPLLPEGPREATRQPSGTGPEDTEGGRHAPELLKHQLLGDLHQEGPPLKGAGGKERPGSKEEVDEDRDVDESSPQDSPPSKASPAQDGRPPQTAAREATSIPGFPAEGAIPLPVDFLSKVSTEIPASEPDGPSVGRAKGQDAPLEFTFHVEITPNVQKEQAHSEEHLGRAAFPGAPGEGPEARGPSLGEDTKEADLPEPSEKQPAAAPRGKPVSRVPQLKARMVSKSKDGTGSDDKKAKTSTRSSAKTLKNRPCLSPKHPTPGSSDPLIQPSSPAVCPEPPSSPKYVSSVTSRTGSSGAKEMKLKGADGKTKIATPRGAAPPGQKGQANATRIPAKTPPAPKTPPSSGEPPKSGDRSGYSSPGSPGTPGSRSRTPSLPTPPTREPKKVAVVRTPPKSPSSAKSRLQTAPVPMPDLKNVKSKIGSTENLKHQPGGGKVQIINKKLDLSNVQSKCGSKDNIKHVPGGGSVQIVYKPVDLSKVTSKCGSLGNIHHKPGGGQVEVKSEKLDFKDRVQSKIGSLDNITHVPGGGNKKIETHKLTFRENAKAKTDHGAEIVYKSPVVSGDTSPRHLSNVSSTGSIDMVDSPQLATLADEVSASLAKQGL

[2] = biological target: Amyloid-beta precursor protein (Homo sapiens, UniProt P05067); test: Inhibition of amyloid beta 40 peptide (unknown origin) aggregation incubated for 2 hr by ThT fluorescence based spectrofluorimetric analysis
Summary of the method: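 Aβ40 peptide aggregation enhanced with 2% HFIP; thioflavin T fluorescence read-out; run in triplicate.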

[3] = biological target: T1, Microtubule-associated protein tau; test: Inhibition of PHF6 peptide (unknown origin) aggregation at 10 uM measured after 3 hrs by thioflavin T fluorescence based fluorimetric analysis relative to control
Target sequence in this assay (P10636 whole entry, looked up): as the sequence (P10636 whole entry) above

[4] = biological target: Acetylcholinesterase (Electrophorus electricus, UniProt O42275); test: Inhibition of electric eel AChE using acetylthiocholine iodide as substrate preincubated for 20 mins followed by substrate addition by DTNB reagent based Ellman's method
[5] = biological target: Cholinesterase (Homo sapiens, UniProt P06276); test: Inhibition of human recombinant BChE using acetylthiocholine iodide as substrate preincubated for 20 mins followed by substrate addition by DTNB reagent based Ellman's method
Summary of the method: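 Human BChE was assayed by the Ellman spectrophotometric method. IC50 values are means of three independent experiments, each run in triplicate.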

[6] = biological target: Cholinesterase (Equus caballus, UniProt P81908); test: Inhibition of equine serum BChE using butyrylthiocholine iodide as substrate preincubated for 20 mins followed by substrate addition by DTNB reagent based Ellman's method; assay type: cell-free
[7] = biological target: Acetylcholinesterase (Homo sapiens, UniProt P22303); test: Inhibition of human recombinant AChE using acetylthiocholine iodide as substrate preincubated for 20 mins followed by substrate addition by DTNB reagent based Ellman's method
[8] = biological target: T1, Microtubule-associated protein tau; test: Inhibition of tau (unknown origin) aggregation expressed in Escherichia coli BL21 (DE3) at 10 uM relative to control; summary of the method: as §1
Target sequence in this assay (P10636 whole entry): as above

Sequence of Cholinesterase (Equus caballus, UniProt P81908) (P81908 whole entry): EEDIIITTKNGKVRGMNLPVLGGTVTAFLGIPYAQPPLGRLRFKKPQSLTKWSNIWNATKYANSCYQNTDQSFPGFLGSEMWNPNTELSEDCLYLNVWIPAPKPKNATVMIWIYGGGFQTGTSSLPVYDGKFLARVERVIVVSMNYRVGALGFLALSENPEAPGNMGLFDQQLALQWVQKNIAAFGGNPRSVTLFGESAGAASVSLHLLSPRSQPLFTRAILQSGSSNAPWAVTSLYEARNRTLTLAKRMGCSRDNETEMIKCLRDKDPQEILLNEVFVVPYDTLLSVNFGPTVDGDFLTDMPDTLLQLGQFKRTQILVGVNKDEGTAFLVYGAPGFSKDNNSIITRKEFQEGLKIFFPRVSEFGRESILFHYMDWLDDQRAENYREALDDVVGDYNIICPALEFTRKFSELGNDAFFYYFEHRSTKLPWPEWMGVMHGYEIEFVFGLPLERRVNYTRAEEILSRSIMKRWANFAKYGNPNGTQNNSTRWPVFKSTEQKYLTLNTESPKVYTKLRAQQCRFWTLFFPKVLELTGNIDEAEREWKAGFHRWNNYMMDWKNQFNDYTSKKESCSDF
Sequence of Acetylcholinesterase (Homo sapiens, UniProt P22303) (P22303 whole entry): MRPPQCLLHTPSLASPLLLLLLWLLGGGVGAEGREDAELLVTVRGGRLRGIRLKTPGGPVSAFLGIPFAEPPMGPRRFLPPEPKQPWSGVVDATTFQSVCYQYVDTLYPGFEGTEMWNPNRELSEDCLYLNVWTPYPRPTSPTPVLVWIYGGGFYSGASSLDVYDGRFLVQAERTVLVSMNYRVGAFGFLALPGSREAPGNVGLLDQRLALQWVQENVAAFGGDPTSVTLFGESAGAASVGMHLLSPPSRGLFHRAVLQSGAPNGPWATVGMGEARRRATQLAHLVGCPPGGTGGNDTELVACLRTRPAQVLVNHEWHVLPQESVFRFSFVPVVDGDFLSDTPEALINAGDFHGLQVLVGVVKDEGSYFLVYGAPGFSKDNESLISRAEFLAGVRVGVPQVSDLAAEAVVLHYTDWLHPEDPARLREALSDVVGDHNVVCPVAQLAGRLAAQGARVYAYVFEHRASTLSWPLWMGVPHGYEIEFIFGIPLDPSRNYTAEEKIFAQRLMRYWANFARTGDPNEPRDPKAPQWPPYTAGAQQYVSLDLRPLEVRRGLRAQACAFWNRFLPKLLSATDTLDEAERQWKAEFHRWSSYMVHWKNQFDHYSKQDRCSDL
Sequence of Acetylcholinesterase (Electrophorus electricus, UniProt O42275) (O42275 whole entry): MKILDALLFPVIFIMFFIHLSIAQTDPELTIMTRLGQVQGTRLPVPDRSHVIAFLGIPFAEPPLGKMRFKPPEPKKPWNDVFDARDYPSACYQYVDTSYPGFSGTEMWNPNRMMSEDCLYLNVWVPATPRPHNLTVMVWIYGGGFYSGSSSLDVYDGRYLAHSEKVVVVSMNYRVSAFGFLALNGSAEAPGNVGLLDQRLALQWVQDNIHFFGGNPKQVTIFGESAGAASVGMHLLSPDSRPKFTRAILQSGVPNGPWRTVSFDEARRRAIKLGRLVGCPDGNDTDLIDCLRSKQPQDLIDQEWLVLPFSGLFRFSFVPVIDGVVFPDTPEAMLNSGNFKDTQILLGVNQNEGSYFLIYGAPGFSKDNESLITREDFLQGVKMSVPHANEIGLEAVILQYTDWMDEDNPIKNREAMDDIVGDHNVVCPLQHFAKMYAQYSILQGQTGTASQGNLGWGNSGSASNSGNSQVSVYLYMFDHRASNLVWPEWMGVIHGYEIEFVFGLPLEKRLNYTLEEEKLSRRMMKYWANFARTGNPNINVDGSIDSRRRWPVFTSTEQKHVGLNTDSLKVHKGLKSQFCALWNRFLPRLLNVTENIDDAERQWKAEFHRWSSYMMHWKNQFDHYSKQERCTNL
Sequence of Amyloid-beta precursor protein (P05067 whole entry): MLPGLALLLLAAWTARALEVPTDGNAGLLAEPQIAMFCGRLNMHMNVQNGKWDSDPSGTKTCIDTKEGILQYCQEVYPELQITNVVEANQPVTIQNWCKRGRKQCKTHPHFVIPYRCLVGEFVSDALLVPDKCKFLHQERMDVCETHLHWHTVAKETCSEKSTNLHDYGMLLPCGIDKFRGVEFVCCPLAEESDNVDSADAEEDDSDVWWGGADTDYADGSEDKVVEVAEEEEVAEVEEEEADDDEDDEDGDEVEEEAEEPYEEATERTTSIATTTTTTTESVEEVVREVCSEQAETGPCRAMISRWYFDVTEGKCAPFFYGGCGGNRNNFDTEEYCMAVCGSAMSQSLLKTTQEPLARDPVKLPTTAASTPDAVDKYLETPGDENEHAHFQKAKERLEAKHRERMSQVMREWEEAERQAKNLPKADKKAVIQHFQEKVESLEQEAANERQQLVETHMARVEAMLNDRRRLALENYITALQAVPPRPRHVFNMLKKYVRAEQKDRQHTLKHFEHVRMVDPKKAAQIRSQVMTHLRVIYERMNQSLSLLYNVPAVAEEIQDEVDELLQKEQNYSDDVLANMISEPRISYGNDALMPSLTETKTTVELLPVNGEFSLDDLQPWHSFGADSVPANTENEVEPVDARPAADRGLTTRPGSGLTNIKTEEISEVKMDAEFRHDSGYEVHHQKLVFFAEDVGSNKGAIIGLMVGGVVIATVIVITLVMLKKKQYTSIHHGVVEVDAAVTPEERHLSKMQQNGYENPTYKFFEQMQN
Sequence of Cholinesterase (Homo sapiens, UniProt P06276) (P06276 whole entry): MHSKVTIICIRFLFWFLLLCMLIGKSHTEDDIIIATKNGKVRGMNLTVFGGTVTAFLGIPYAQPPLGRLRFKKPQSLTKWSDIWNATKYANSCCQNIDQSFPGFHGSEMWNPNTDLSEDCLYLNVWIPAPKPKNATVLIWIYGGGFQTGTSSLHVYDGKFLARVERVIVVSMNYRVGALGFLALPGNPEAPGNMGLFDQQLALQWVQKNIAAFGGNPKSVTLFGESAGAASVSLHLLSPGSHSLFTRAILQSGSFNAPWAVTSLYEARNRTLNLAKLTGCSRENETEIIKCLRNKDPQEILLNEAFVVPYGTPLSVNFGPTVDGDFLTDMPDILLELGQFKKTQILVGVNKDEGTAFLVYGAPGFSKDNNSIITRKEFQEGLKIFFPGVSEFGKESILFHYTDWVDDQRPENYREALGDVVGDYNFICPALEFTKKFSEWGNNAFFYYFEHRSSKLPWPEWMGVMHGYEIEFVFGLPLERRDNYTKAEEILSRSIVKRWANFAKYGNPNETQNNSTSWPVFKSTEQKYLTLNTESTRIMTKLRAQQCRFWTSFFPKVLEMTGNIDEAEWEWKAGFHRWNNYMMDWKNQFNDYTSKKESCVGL

Row | Structure (SMILES) | IC50 [2] [µM] | inhibition [3] [%] | inhibition [8] [%] | IC50 [1] [µM] | IC50 [4] [µM] | IC50 [5] [µM] | IC50 [6] [µM] | IC50 [7] [µM]
1 | COc1ccc2sc3c([N+](=O)[O-])ccc(NCCC[C@@H]4CCCN5CCCC[C@H]45)c3c(=O)c2c1 | 7.9 | – | – | 3 | 0.12 | 7.31 | 2 | 1.75
2 | CCN(CC)CCCNc1ccc(N)c2sc3ccc(OC)cc3c(=O)c12 | 21 | > 80 | 24 | – | – | – | – | –
3 | COc1ccc2sc3c(C)ccc(NCC[C@@H]4CCCN5CCCC[C@H]45)c3c(=O)c2c1 | 2.4 | – | – | 14 | 5.1 | 0.71 | 0.14 | 3.59
4 | Cc1ccc(NCC[C@@H]2CCCN3CCCC[C@H]23)c2c(=O)c3cc(O)ccc3sc12 | 2.4 | – | – | 8.9 | 3.2 | 0.9 | 0.16 | 4.26
5 | Cc1ccc(NC[C@@H]2CCCN3CCCC[C@H]23)c2c(=O)c3ccccc3oc12 | 48 | – | 35 | – | – | – | – | –
6 | CCCN(SC[C@H]1CCCN2CCCC[C@H]12)C1=C(Cl)C(=O)c2ccccc2C1=O | 61 | – | – | – | – | – | – | –
7 | COc1ccc2sc3c([N+](=O)[O-])ccc(NC[C@@H]4CCCN5CCCC[C@H]45)c3c(=O)c2c1 | 11 | – | 32 | – | – | – | – | –

More lines, in order of falling IC50 [2], values ahead:

Row | IC50 [2] [µM] | inhibition [3] [%] | inhibition [8] [%] | Structure (SMILES) | IC50 [1] [µM] | IC50 [4] [µM] | IC50 [5] [µM] | IC50 [6] [µM] | IC50 [7] [µM]
8 | 5.9 | – | – | Cc1ccc(NC[C@@H]2CCCN3CCCC[C@H]23)c2c(=O)c3cc(O)ccc3sc12 | 9.1 | – | – | – | –
9 | 4.3 | – | – | COc1ccc2sc3c(C)ccc(NC[C@@H]4CCCN5CCCC[C@H]45)c3c(=O)c2c1 | 5.5 | – | – | – | –
10 | 2.9 | > 80 | – | Cc1ccc(NCCC[C@@H]2CCCN3CCCC[C@H]23)c2c(=O)c3cc(O)ccc3sc12 | 7.3 | – | – | – | –
